From ChEMBL document CHEMBL1152942, “Chemistry of renieramycins. Part 8: synthesis and cytotoxicity evaluation of renieramycin M-jorunnamycin A analogues” (Bioorg Med Chem, 2009)
Active and inactive are the calls of the source. The rule behind the calls is not given here.

Columns and labels:
Assay type in all cases: functional, cell-based
HCT-116 [1] = test: Cytotoxicity against human HCT116 cells after 3 days by MTT assay
How it was run: (§1)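 HCT116 colon carcinoma cells were seeded at 1500 cells/well 24 h before treatment. They were exposed to threefold serial dilutions from 100 nM to 0.41 nM, with under 1% DMSO final (20 mM DMSO stocks), for 3 days. Growth was read by MTT absorbance at 540 nm. IC50 was taken as 50% growth inhibition relative to untreated controls, in triplicate.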

MDA-MB-435 = test: Cytotoxicity against human MDA-MB-435 cells after 3 days by MTT assay
QG-56 = test: Cytotoxicity against human QG56 cells at 1.4 to 100 nM after 3 days by MTT assay
HCT-116 [2] = test: Cytotoxicity against human HCT116 cells at 1.4 to 100 nM after 3 days by MTT assay; how it was run: as §1

Row | SMILES | IC50 (HCT-116 [1]; Homo sapiens, HCT-116, 72 h) [nM] | IC50 (MDA-MB-435; Homo sapiens, MDA-MB-435, 72 h) [nM] | further results
1 | COC1=C(C)C(=O)C2=C(C1=O)[C@@H]1[C@@H]3CC4=C(C(=O)C(OC)=C(C)C4=O)[C@H](COC(=O)C4CC=CCC4)N3[C@@H](C#N)[C@H](C2)N1C (mixture of isomers) | 43 | 27 | –
2 | CCC(C)C(=O)OC[C@H]1C2=C(C[C@H]3[C@H]4C5=C(C[C@@H]([C@H](C#N)N13)N4C)C(=O)C(C)=C(OC)C5=O)C(=O)C(C)=C(OC)C2=O (mixture of isomers) | 33 | 12 | –
3 | COC1=C(C)C(=O)C2=C(C1=O)[C@@H]1[C@@H]3CC4=C(C(=O)C(OC)=C(C)C4=O)[C@H](COC(=O)c4ccccc4)N3[C@@H](C#N)[C@H](C2)N1C | 25 | 8.6 | –
4 | CC=C(C)C(=O)OC[C@H]1C2=C(C[C@H]3[C@H]4C5=C(C[C@@H]([C@H](C#N)N13)N4C)C(=O)C(C)=C(OC)C5=O)C(=O)C(C)=C(OC)C2=O [RENIERAMYCIN M] | – | – | IC50 (HCT-116 [1]; hct-116): 34 nM; IC50 (MDA-MB-435; mda-mb-435): 11 nM
5 | COC1=C(C)C(=O)C2=C(C1=O)[C@@H]1[C@@H]3CC4=C(C(=O)C(OC)=C(C)C4=O)[C@H](COC(=O)C4CCCC4)N3[C@@H](C#N)[C@H](C2)N1C | 93 | 30 | –
6 | COC1=C(C)C(=O)C2=C(C1=O)[C@@H]1[C@@H]3CC4=C(C(=O)C(OC)=C(C)C4=O)[C@H](COC(=O)c4ccc(OC)cc4)N3[C@@H](C#N)[C@H](C2)N1C | 26 | 8.9 | –
7 | COC1=C(C)C(=O)C2=C(C1=O)[C@@H]1[C@@H]3CC4=C(C(=O)C(OC)=C(C)C4=O)[C@H](COC(=O)C(C)C)N3[C@@H](C#N)[C@H](C2)N1C | 22 | 10 | –
8 | COC1=C(C)C(=O)C2=C(C1=O)[C@@H]1[C@@H]3CC4=C(C(=O)C(OC)=C(C)C4=O)[C@H](COC=O)N3[C@@H](C#N)[C@H](C2)N1C | 38 | 38 | –
9 | COC1=C(C)C(=O)C2=C(C1=O)[C@@H]1[C@@H]3CC4=C(C(=O)C(OC)=C(C)C4=O)[C@H](COC(=O)c4ccccc4OC)N3[C@@H](C#N)[C@H](C2)N1C | 34 | 11 | –
10 | COC1=C(C)C(=O)C2=C(C1=O)[C@@H]1[C@@H]3CC4=C(C(=O)C(OC)=C(C)C4=O)[C@H](COC(=O)c4ccc5ccccc5n4)N3[C@@H](C#N)[C@H](C2)N1C | 11 | 4.2 | –
11 | COC1=C(C)C(=O)C2=C(C1=O)[C@@H]1[C@@H]3CC4=C(C(=O)C(OC)=C(C)C4=O)[C@H](CO)N3[C@@H](C#N)[C@H](C2)N1C [JOURNNAMYCIN A] | 130 | 290 | Activity (QG-56): Active
12 | COC1=C(C)C(=O)C2=C(C1=O)[C@@H]1[C@@H]3CC4=C(C(=O)C(OC)=C(C)C4=O)[C@H](COC(=O)C4CC=CC4)N3[C@@H](C#N)[C@H](C2)N1C | 33 | 13 | –
13 | COC1=C(C)C(=O)C2=C(C1=O)[C@@H]1[C@@H]3CC4=C(C(=O)C(OC)=C(C)C4=O)[C@H](COC(=O)CCCl)N3[C@@H](C#N)[C@H](C2)N1C | 16 | 12 | –
14 | COC1=C(C)C(=O)C2=C(C1=O)[C@@H]1[C@@H]3CC4=C(C(=O)C(OC)=C(C)C4=O)[C@H](COC(=O)c4ccc([N+](=O)[O-])cc4)N3[C@@H](C#N)[C@H](C2)N1C | 26 | 9.4 | –
15 | COC1=C(C)C(=O)C2=C(C1=O)[C@@H]1[C@@H]3CC4=C(C(=O)C(OC)=C(C)C4=O)[C@H](COC(=O)c4ccccn4)N3[C@@H](C#N)[C@H](C2)N1C | 3.3 | 1.4 | –
16 | CCCC(=O)OC[C@H]1C2=C(C[C@H]3[C@H]4C5=C(C[C@@H]([C@H](C#N)N13)N4C)C(=O)C(C)=C(OC)C5=O)C(=O)C(C)=C(OC)C2=O | 34 | 12 | –
17 | COC1=C(C)C(=O)C2=C(C1=O)[C@@H]1[C@@H]3CC4=C(C(=O)C(OC)=C(C)C4=O)[C@H](COC(=O)c4cnc5ccccc5c4)N3[C@@H](C#N)[C@H](C2)N1C | 10 | 3.8 | –
18 | CCCCCC(=O)OC[C@H]1C2=C(C[C@H]3[C@H]4C5=C(C[C@@H]([C@H](C#N)N13)N4C)C(=O)C(C)=C(OC)C5=O)C(=O)C(C)=C(OC)C2=O | 100 | 40 | –
19 | CCC(=O)OC[C@H]1C2=C(C[C@H]3[C@H]4C5=C(C[C@@H]([C@H](C#N)N13)N4C)C(=O)C(C)=C(OC)C5=O)C(=O)C(C)=C(OC)C2=O [JORUNNAMYCIN C] | 11 | 4.2 | Activity (QG-56): Active
20 | COC1=C(C)C(=O)C2=C(C1=O)[C@@H]1[C@@H]3CC4=C(C(=O)C(OC)=C(C)C4=O)[C@H](COC(=O)c4cccnc4)N3[C@@H](C#N)[C@H](C2)N1C | 7.9 | 3.5 | –
21 | COC1=C(C)C(=O)C2=C(C1=O)[C@@H]1[C@@H]3CC4=C(C(=O)C(OC)=C(C)C4=O)[C@H](COC(C)=O)N3[C@@H](O)[C@H](C2)N1C | – | – | Activity (QG-56): Active; Activity (HCT-116 [2]): Active
22 | COC1=C(C)C(=O)C2=C(C1=O)[C@@H]1[C@@H]3CC4=C(C(=O)C(OC)=C(C)C4=O)[C@H](COC(=O)c4ccncc4)N3[C@@H](C#N)[C@H](C2)N1C | 10 | 4.4 | –
23 | COC1=C(C)C(=O)C2=C(C1=O)[C@@H]1[C@@H]3CC4=C(C(=O)C(OC)=C(C)C4=O)[C@H](COC(=O)C4=CCCCC4)N3[C@@H](C#N)[C@H](C2)N1C | 49 | 29 | –
24 | C/C=C(/C)C(=O)OC[C@H]1C2=C(C[C@H]3[C@H]4C5=C(C[C@@H]([C@H](C#N)N13)N4C)C(=O)C(C)=C(OC)C5=O)C(=O)C(C)=C(OC)C2=O [RENIERAMYCIN M] | – | – | IC50 (HCT-116 [1]; hct-116): 9.4 nM; IC50 (MDA-MB-435; mda-mb-435): 3.8 nM
25 | COC1=C(C)C(=O)C2=C(C1=O)[C@@H]1[C@@H]3CC4=C(C(=O)C(OC)=C(C)C4=O)[C@H](COC(C)=O)N3[C@@H](C#N)[C@H](C2)N1C [CYANOJORUMYCIN] | 3.2 | 1.4 | –
26 | COC1=C(C)C(=O)C2=C(C1=O)[C@@H]1[C@@H]3CC4=C(C(=O)C(OC)=C(C)C4=O)[C@H](COC(=O)C4=CCCC4)N3[C@@H](C#N)[C@H](C2)N1C | 33 | 13 | –
27 | COC1=C(C)C(=O)C2=C(C1=O)[C@@H]1[C@@H]3CC4=C(C(=O)C(OC)=C(C)C4=O)[C@H](COC(=O)c4ccc(Br)cc4)N3[C@@H](C#N)[C@H](C2)N1C | 38 | 13 | –
28 | COC1=C(C)C(=O)C2=C(C1=O)[C@@H]1[C@@H]3CC4=C(C(=O)C(OC)=C(C)C4=O)[C@H](COC(=O)C=C(C)C)N3[C@@H](C#N)[C@H](C2)N1C | 27 | 11 | –
29 | COC1=C(C)C(=O)C2=C(C1=O)[C@@H]1[C@@H]3CC4=C(C(=O)C(OC)=C(C)C4=O)[C@H](COC(=O)c4ccnc5ccccc45)N3[C@@H](C#N)[C@H](C2)N1C | 10 | 4.1 | –
